Data reported in ChEMBL document CHEMBL3600329, “Synthesis, biological profiling and mechanistic studies of 4-aminoquinoline-based heterodimeric compounds with dual trypanocidal-antiplasmodial activity” (Bioorg Med Chem, 2015).
pIC50: −log10 of the molar value.

What was measured:
[1] = molecular target: Trypanothione reductase (Trypanosoma brucei brucei, UniProt P39051); assay: Inhibition of Trypanosoma brucei recombinant Trypanothione reductase assessed as decrease in (T[SH]2) formation using trypanothione disulfide as substrate after 15 mins by colorimetric analysis
Sequence of Trypanothione reductase (P39051 whole entry): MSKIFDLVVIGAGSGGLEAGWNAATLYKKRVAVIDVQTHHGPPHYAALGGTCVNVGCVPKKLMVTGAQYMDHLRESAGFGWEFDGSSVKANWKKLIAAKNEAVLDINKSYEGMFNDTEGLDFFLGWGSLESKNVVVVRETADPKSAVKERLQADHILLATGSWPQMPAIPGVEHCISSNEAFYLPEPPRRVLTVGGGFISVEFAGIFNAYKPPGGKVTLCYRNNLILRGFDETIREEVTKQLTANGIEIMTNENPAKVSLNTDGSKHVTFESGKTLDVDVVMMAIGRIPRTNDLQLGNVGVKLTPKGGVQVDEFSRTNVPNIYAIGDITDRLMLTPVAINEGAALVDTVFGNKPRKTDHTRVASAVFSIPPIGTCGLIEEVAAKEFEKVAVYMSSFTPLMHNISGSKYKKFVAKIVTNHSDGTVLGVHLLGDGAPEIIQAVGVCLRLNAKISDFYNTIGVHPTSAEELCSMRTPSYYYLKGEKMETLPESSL

[2] = tested on: L6; assay: Cytotoxicity against rat L6 cells assessed as inhibition of cell growth after 6 days by Spectramax fluorescence plate reader analysis; format: cell-based; details: L6, 144 h
Method in brief: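 L6 rat skeletal myoblasts seeded at 1×10^4 mL⁻¹ in growth medium containing a range of compound concentrations, incubated 6 days at 37 °C; resazurin added, fluorescence read after a further 8 h. IC50 = concentration inhibiting growth by 50%; mean of triplicate experiments ± SEM.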

[3] = Selectivity index, ratio of IC50 for rat L6 cells to IC50 for bloodstream form of Trypanosoma brucei 221; format: toxicity, cell-based; details: read-out: Ratio IC50
Method in brief: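 IC50 ratio, L6 over T. brucei. L6 cells seeded at 1×10^4 mL⁻¹ with compound, 6 days at 37 °C, then resazurin, 8 h more, fluorescence read. Log-phase bloodstream T. brucei 221 in modified Iscove's medium at 0.25 × 105 mL⁻¹, compound range in triplicate, 37 °C; resazurin at 48 h, read after 16 h more.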

[4] = tested on: Trypanosoma brucei; assay: Selectivity index, ratio of IC50 for inhibition of Trypanosoma brucei recombinant Trypanothione reductase to IC50 for trypanocidal activity against bloodstream form of Trypanosoma brucei 221
[5] = Inhibition of beta-haematin formation by microplate reader analysis relative to hemin; format: physicochemical
Method in brief: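 Haemin chloride (8 mM stock in DMSO) mixed with serial compound dilutions (0.5-32 mM) in 25% DMSO; formation initiated with 8 M acetate buffer pH 5.0, 18 h at 37 °C. Pellets washed with DMSO, β-haematin dissolved in 0.1 M NaOH, OD 400 nm read versus drug-free controls; BHIA50 expressed as compound equivalents relative to haemin, by linear regression.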

[6] = tested on: Trypanosoma brucei; assay: Trypanocidal activity against bloodstream form of Trypanosoma brucei 221 assessed as inhibition of parasite growth at pH 7.4 after 48 hrs by Spectramax plate reader analysis; format: functional, organism-based; details: Trypanosoma brucei, 221, 48 h
Method in brief: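 Bloodstream-form T. brucei strain 221 grown at 37 °C in modified Iscove's medium; log-phase cells diluted to 0.25 × 10^5 mL⁻¹, exposed to a range of compound concentrations in triplicate at 37 °C. Resazurin added after 48 h, read after a further 16 h. IC50 and IC90 = concentrations inhibiting growth 50% and 90%; mean of triplicate experiments ± SEM.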

[7] = Selectivity index, ratio of IC50 for rat L6 cells to IC50 for chloroquine-resistant Plasmodium falciparum K1; format: toxicity, cell-based; details: read-out: Ratio IC50
Method in brief: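 IC50 ratio, L6 over P. falciparum K1. L6 cells seeded at 1×10^4 mL⁻¹ with compound, 6 days at 37 °C, resazurin added, fluorescence after 8 h. Parasites in A+ erythrocytes (2.5% haematocrit, 1% parasitaemia) with twofold dilutions, 48 h at 37 °C in low-oxygen gas; growth read by LDH activity at 550 nm.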

[8] = tested on: Plasmodium falciparum; assay: Antiplasmodial activity against chloroquine-resistant Plasmodium falciparum K1 infected in human A+ erythrocytes assessed as inhibition of parasite growth after 48 hrs by LDH assay; format: functional, organism-based; details: K1, 48 h
Method in brief: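 Ring-stage cultures in human A+ erythrocytes (RPMI 1640, A+ serum, D-glucose), 2.5% haematocrit, 1% parasitaemia; twofold serial dilutions in duplicate, DMSO ≤0.5% final. 48 h at 37 °C under 93% N2/3% O2/4% CO2. Growth read as lactate dehydrogenase activity (APAD, lactate, diaphorase, NBT; 550 nm); % inhibition vs controls; IC50 by linear regression; mean of triplicate experiments.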

SMILES | pIC50 [1] | pIC50 [2] | selectivity ratio [3] | Ratio IC50 [4] | IC50 [5] | pIC50 [6] | IC90 [6] | selectivity ratio [7] | pIC50 [8]
COc1cc2c(cc1OC)CC(CC1CCN(CCCNc3c4c(nc5cc(Cl)ccc35)CC3C=C(C)CC4C3)CC1)C2 (centres undefined) | 5.31 | 5.69 | 12 | 29 | 0.42 equiv | 6.77 | 350 nM | – | –
CC1=CC2Cc3nc4cc(Cl)ccc4c(N)c3C(C1)C2 (centres undefined) [HUPRINE Y] | 5.30 | – | – | 8.2 | > 4 equiv | – | – | – | –
CC1=CC2Cc3nc4cc(Cl)ccc4c(NCCCCCCCCNc4c5c(nc6ccccc46)CCCC5)c3C(C1)C2 (centres undefined) | 6.06 | 5.95 | 7.4 | 6 | 0.19 equiv | 6.82 | 290 nM | 2.8 | 6.41
